Measured values from ChEMBL document CHEMBL1156114 (Bioorg Med Chem Lett, 2009).

T1: Thymidine kinase (Varicella-zoster virus, UniProt P0C0E6)
T1 sequence (P0C0E6 whole entry): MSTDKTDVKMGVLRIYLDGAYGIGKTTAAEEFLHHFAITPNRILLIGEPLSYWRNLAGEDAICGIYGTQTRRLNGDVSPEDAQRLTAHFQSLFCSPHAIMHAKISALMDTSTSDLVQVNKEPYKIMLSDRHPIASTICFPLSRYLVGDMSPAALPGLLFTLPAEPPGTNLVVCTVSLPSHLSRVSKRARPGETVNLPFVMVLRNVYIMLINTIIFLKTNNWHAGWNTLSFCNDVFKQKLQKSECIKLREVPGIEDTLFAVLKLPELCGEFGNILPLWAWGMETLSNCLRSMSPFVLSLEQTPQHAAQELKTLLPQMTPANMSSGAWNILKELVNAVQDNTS

T2: Thymidine kinase (Varicella-zoster virus) (UniProt P0C0E6)
T2 sequence (whole entry): T1 sequence (P0C0E6 whole entry)

B1: Thymidine kinase (Varicella-zoster virus), P0C0E6 (protein)
chain: T1 sequence (P0C0E6 whole entry)

Assays:
Thymidine kinase = target: T1, Thymidine kinase; experiment: Displacement of [CH3-3H]deoxythymidine from Varicella zoster virus recombinant thymidine kinase after 30 mins; set-up: species or system Human alphaherpesvirus 3
Method in brief: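 Inhibition of VZV TK phosphorylation of 1 µM [CH3-3H]dThd (0.1 µCi) in 50 mM Tris-HCl pH 8.0, 2.5 mM MgCl2, 10 mM DTT, 2.5 mM ATP, 10 mM NaF, 1 mg/mL BSA. Reaction started with enzyme, 37 °C for 30 min. Product captured on DE-81 discs, washed in ammonium formate then ethanol, and counted by scintillation. IC50 is the concentration inhibiting phosphorylation by 50%.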

[1] = Cytotoxicity against human HEL cells assessed as alteration of cell morphology by microscopy; assay type: cell-based
Method in brief: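 Confluent human embryonic lung (HEL) cell cultures, run in parallel with a VZV plaque-reduction assay. Compound added at varying concentrations in duplicate. Cells were examined by microscope for altered morphology. MCC is the lowest compound concentration that gives a microscopically detectable change in cell morphology.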

[2] = target: T2, Thymidine kinase (Varicella-zoster virus); experiment: Ratio of Vmax to Km for Varicella zoster virus recombinant thymidine kinase; conditions: Human alphaherpesvirus 3
Method in brief: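 Km and Vmax for each compound as VZV TK substrate, from monophosphate formation at 0.5, 2, 5 and 12.5 µM compound. Enzyme in Tris-HCl pH 8 with 2.5 mM ATP and MgCl2, 37 °C, 60 min. Product quantified by reversed-phase HPLC with fluorescence detection (ex 340/em 415 nm).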

Human alphaherpesvirus 3 [3] = experiment: Antiviral activity against thymidine kinase deficient Varicella zoster virus 07/1 infected human HEL cells assessed as reduction in viral plaque formation after 5 days; assay type: functional, organism-based; conditions: Human alphaherpesvirus 3, 07/1, HEL, 120 h
Method in brief: (§1)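 Confluent HEL cells infected with VZV at 20 PFU/well for 2 h. Residual virus removed, then compound added at varying concentrations in duplicate. Plaques counted after 5 days.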

Human alphaherpesvirus 3 [4] = experiment: Antiviral activity against Varicella zoster virus OKA infected human HEL cells assessed as reduction in viral plaque formation after 5 days; assay type: functional, cell-based; conditions: Human alphaherpesvirus 3, strain Oka vaccine, 120 h; method in brief: as §1
Human alphaherpesvirus 3 [5] = experiment: Antiviral activity against Varicella zoster virus YS infected human HEL cells assessed as reduction in viral plaque formation after 5 days; assay type: functional, organism-based; conditions: Human alphaherpesvirus 3, YS, 120 h
Method in brief: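 Confluent HEL cells infected with VZV at 20 PFU/well for 2 h. Residual virus removed, then compound added at varying concentrations in duplicate. Plaques counted after 5 days. EC50 is the concentration reducing plaque formation by 50% versus untreated controls.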

[6] = substrate: CCCCCc1ccc(-c2cc3cn([C@H]4C[C@H](O)[C@@H](CO)O4)c(=O)nc3o2)cc1; experiment: (§2) Activity at Varicella zoster virus recombinant thymidine kinase assessed as 5-monophosphate BCNA formation after 60 mins by HPLC; conditions: Human alphaherpesvirus 3
Method in brief: (§3)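 VZV TK (1.5 pg) in 50 mM Tris-HCl pH 8, 2.5 mM MgCl2, 10 mM DTT, 2.5 mM ATP, 10 mM NaF; compound at 0.5, 2, 5 and 12.5 µM in DMSO; 37 °C for 60 min. Stopped in ice-cold methanol and centrifuged. Reversed-phase HPLC with ion-pairing phosphate buffer/acetonitrile gradient; nucleoside and 5'-monophosphate quantified by fluorescence (ex 340, em 415 nm).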

[7] = substrate: CCCCCc1ccc(-c2cc3cn([C@@H]4O[C@H](CO)[C@@H](O)[C@H]4F)c(=O)nc3o2)cc1; experiment: as §2; conditions: Human alphaherpesvirus 3; method in brief: as §3
[8] = substrate: CCCCCc1ccc(-c2cc3cn([C@@H]4O[C@H](CO)[C@@H](O)[C@@H]4F)c(=O)nc3o2)cc1; experiment: as §2; conditions: Human alphaherpesvirus 3; method in brief: as §3
[9] = substrate: CCCCCc1ccc(-c2cc3cn([C@@H]4O[C@H](CO)[C@@H](O)C4(F)F)c(=O)nc3o2)cc1; experiment: as §2; conditions: Human alphaherpesvirus 3; method in brief: as §3

| Molecule | IC50 (Thymidine kinase) [µM] | MCC [1] [µM] | Ratio [2] | EC50 (Human alphaherpesvirus 3 [3]) [µM] | EC50 (Human alphaherpesvirus 3 [4]) [µM] | EC50 (Human alphaherpesvirus 3 [5]) [µM] | Km [6] [µM] | Vmax [6] [µM/h] | Km [7] [µM] | Vmax [7] [µM/h] | Km [8] [µM] | Vmax [8] [µM/h] | Km [9] [µM] | Vmax [9] [µM/h] |
| --- | --- | --- | --- | --- | --- | --- | --- | --- | --- | --- | --- | --- | --- | --- |
| CCCCCc1ccc(-c2cc3cn([C@H]4C[C@H](O)[C@@H](CO)O4)c(=O)nc3o2)cc1 [CF1743] | 3.3 | ≥ 50 |  |  |  |  |  |  |  |  |  |  |  |  |
| CCCCCc1ccc(-c2cc3cn([C@@H]4O[C@H](CO)[C@@H](O)C4(F)F)c(=O)nc3o2)cc1 | 13 | ≥ 50 | 14 | > 50 | 1.5 | 6.7 |  |  |  |  |  |  |  |  |
| CCCCCc1ccc(-c2cc3cn([C@@H]4O[C@H](CO)[C@@H](O)[C@H]4F)c(=O)nc3o2)cc1 | 2.7 | > 50 | 7.2 | > 20 | 0.75 |  |  |  |  |  |  |  |  |  |
| CCCCCc1ccc(-c2cc3cn([C@@H]4O[C@H](CO)[C@@H](O)[C@@H]4F)c(=O)nc3o2)cc1 | 38 | > 50 | 45 | > 50 | 0.007 | 0.011 |  |  |  |  |  |  |  |  |
| B1 |  |  |  |  |  |  | 1.58 | 22 | 0.47 | 3.4 | 1.11 | 50 | 0.95 | 14 |
